Data reported in ChEMBL document CHEMBL4033643, “Synthesis and in vitro antitumour activity of crassalactone D, its stereoisomers and novel cinnamic ester derivatives” (Eur J Med Chem, 2017).
pIC50: −log10 of the molar value. The source made the active and inactive calls. The rule behind the calls is not given here.

Tests used:
MRC5 = assay: Cytotoxicity against human MRC5 cells assessed as reduction in cell viability after 72 hrs by MTT assay; assay type: cell-based; conditions: MRC5, 72 h
K562 [1] = assay: Potency index, ratio of doxorubicin IC50 to compound IC50 for human K562 cells; assay type: functional
HeLa = assay: Cytotoxicity against human HeLa cells assessed as reduction in cell viability after 72 hrs by MTT assay; assay type: functional, cell-based
MDA-MB-231 = assay: Cytotoxicity against human MDA-MB-231 cells assessed as reduction in cell viability after 72 hrs by MTT assay; assay type: functional, cell-based; conditions: MDA-MB-231, 72 h
MCF7 = assay: Cytotoxicity against human MCF7 cells assessed as reduction in cell viability after 72 hrs by MTT assay; assay type: functional, cell-based; conditions: MCF7, 72 h
Raji = assay: Cytotoxicity against human Raji cells assessed as reduction in cell viability after 72 hrs by MTT assay; assay type: functional, cell-based
Jurkat = assay: Cytotoxicity against human Jurkat cells assessed as reduction in cell viability after 72 hrs by MTT assay; assay type: functional, cell-based
HL-60 = assay: Cytotoxicity against human HL60 cells assessed as reduction in cell viability after 72 hrs by MTT assay; assay type: functional, cell-based; conditions: HL-60, 72 h
K562 [2] = assay: Cytotoxicity against human K562 cells assessed as reduction in cell viability after 72 hrs by MTT assay; assay type: functional, cell-based; conditions: K562, 72 h
A549 = assay: Cytotoxicity against human A549 cells assessed as reduction in cell viability after 72 hrs by MTT assay; assay type: functional, cell-based; conditions: A549, 72 h
K562 [3] = assay: Cell cycle arrest in human K562 cells assessed as accumulation at sub G1 phase at IC50 after 72 hrs by propidium iodide staining based flow cytometry (reference value: 1.48%); assay type: functional
K562 [4] = assay: Cell cycle arrest in human K562 cells assessed as accumulation at G0/G1 phase at IC50 after 72 hrs by propidium iodide staining based flow cytometry (reference value: 38.48%); assay type: functional
K562 [5] = assay: Cell cycle arrest in human K562 cells assessed as accumulation at S phase at IC50 after 72 hrs by propidium iodide staining based flow cytometry (reference value: 41.03%); assay type: functional
K562 [6] = assay: Cell cycle arrest in human K562 cells assessed as accumulation at G2/M phase at IC50 after 72 hrs by propidium iodide staining based flow cytometry (reference value: 19.01%); assay type: functional
K562 [7] = assay: Induction of apoptosis in human K562 cells assessed as specific apoptosis by Annexin V-FITC/propidium iodide staining based flow cytometry; assay type: functional; set-up: concentration or dose not given beside the values
K562 [8] = assay: Induction of apoptosis in human K562 cells assessed as specific necrosis by Annexin V-FITC/propidium iodide staining based flow cytometry; assay type: functional; set-up: concentration or dose not given beside the values
K562 [9] = assay: Induction of apoptosis in human K562 cells assessed as decrease in Bcl-2 expression level by Western blot analysis; assay type: functional, cell-based
In short: (§1)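 Western blot of treated K562 cells for Bcl-2, Bax, activated caspase 3 and cleaved PARP (85 kDa fragment). Blots developed by ECL, with band expression quantified by densitometry against an untreated control sample.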

K562 [10] = assay: Induction of apoptosis in human K562 cells assessed as increase in Bax expression level by Western blot analysis; assay type: functional, cell-based; in short: as §1
K562 [11] = assay: Induction of apoptosis in human K562 cells assessed as increase in caspase 3 expression level by Western blot analysis; assay type: functional, cell-based; in short: as §1
K562 [12] = assay: Induction of apoptosis in human K562 cells assessed as increase in cleaved PARP expression level by Western blot analysis; assay type: functional, cell-based; in short: as §1
K562 [13] = assay: Cell cycle arrest in human K562 cells assessed as total cell levels at G0/G1 phase at IC50 after 72 hrs by propidium iodide staining based flow cytometry (reference value: 39.97%); assay type: functional
K562 [14] = assay: Cell cycle arrest in human K562 cells assessed as total cell levels at S phase at IC50 after 72 hrs by propidium iodide staining based flow cytometry (reference value: 36.49%); assay type: functional
K562 [15] = assay: Cell cycle arrest in human K562 cells assessed as total cell levels at G2/M phase at IC50 after 72 hrs by propidium iodide staining based flow cytometry (reference value: 14.31%); assay type: functional
K562 [16] = assay: Cell cycle arrest in human K562 cells assessed as total cell levels at M4 phase at IC50 after 72 hrs by propidium iodide staining based flow cytometry (reference value: 0.50%); assay type: functional
K562 [17] = assay: Induction of apoptosis in human K562 cells assessed as gated necrotic cells by Annexin V-FITC/propidium iodide staining based flow cytometry (reference value: 0.24%); assay type: functional
K562 [18] = assay: Induction of apoptosis in human K562 cells assessed as gated late apoptotic cells by Annexin V-FITC/propidium iodide staining based flow cytometry (reference value: 0.88%); assay type: functional
K562 [19] = assay: Induction of apoptosis in human K562 cells assessed as gated viable cells by Annexin V-FITC/propidium iodide staining based flow cytometry (reference value: 95.78%); assay type: functional
K562 [20] = assay: Induction of apoptosis in human K562 cells assessed as gated early apoptotic cells by Annexin V-FITC/propidium iodide staining based flow cytometry (reference value: 3.18%); assay type: functional
K562 [21] = assay: Induction of apoptosis in human K562 cells assessed as total necrotic cells by Annexin V-FITC/propidium iodide staining based flow cytometry (reference value: 0.23%); assay type: functional
K562 [22] = assay: Induction of apoptosis in human K562 cells assessed as total late apoptotic cells by Annexin V-FITC/propidium iodide staining based flow cytometry (reference value: 0.77%); assay type: functional
K562 [23] = assay: Induction of apoptosis in human K562 cells assessed as total viable cells by Annexin V-FITC/propidium iodide staining based flow cytometry (reference value: 92.45%); assay type: functional
K562 [24] = assay: Induction of apoptosis in human K562 cells assessed as total early apoptotic cells by Annexin V-FITC/propidium iodide staining based flow cytometry (reference value: 3.07%); assay type: functional

`O=C1C=C[C@]2(C[C@H](O)[C@@H](c3ccccc3)O2)O1` was tested, and the pIC50 (MRC5) was less than 4.00, the “Ratio IC50” value (K562 [1]) was 2 and the pIC50 (HeLa) was 6.47. The pIC50 (MDA-MB-231) was 5.72, the pIC50 (MCF7) was 4.93 and the pIC50 (Raji) was 5.63. The pIC50 (Jurkat) was 6.68, the pIC50 (HL-60) was 5.97 and the pIC50 (K562 [2]) was 6.92. It also gave a pIC50 (A549) of 4.54, an Activity (K562 [3]) of 1.6% and an Activity (K562 [4]) of 32.52%. For the same compound, the Activity (K562 [5]) was 59.02%, the Activity (K562 [6]) was 6.86% and the Activity (K562 [7]) was 22.6%. The Activity (K562 [8]) was 1.08%, the Activity (K562 [9]) was “Active” and the Activity (K562 [10]) was “inactive”. For the same compound, the Activity (K562 [11]) was “Active”, the Activity (K562 [12]) was “Active” and the Activity (K562 [13]) was 25.97%. The Activity (K562 [14]) was 47.93%, the Activity (K562 [15]) was 5.47% and the Activity (K562 [16]) was 1.26%. It also gave an Activity (K562 [17]) of 5.02%, an Activity (K562 [18]) of 16.8% and an Activity (K562 [19]) of 69.31%. It also gave an Activity (K562 [20]) of 8.88%, an Activity (K562 [21]) of 1.21% and an Activity (K562 [22]) of 4.05%. For the same compound, the Activity (K562 [23]) was 16.71% and the Activity (K562 [24]) was 2.14%.
